From publication PMC2721324 (Bioorganic & medicinal chemistry letters, 2009)
Read-outs that look alike come from different tables or passages of the source.

Legend:
human P2Y2 receptor [1] = molecular target: T1, human P2Y2 receptor (Homo sapiens, UniProt P41231); conditions: cited from earlier work; for EC50: read-out: Reference comp. (X = OCH2) EC50, native riboside, NE = no effect at 10 μM
human P2Y4 receptor [2] = molecular target: T2, human P2Y4 receptor (Homo sapiens, UniProt P51582); conditions: cited from earlier work; for EC50: read-out: Reference comp. (X = OCH2) EC50, native riboside, NE = no effect at 10 μM
T2 sequence (P51582 whole entry): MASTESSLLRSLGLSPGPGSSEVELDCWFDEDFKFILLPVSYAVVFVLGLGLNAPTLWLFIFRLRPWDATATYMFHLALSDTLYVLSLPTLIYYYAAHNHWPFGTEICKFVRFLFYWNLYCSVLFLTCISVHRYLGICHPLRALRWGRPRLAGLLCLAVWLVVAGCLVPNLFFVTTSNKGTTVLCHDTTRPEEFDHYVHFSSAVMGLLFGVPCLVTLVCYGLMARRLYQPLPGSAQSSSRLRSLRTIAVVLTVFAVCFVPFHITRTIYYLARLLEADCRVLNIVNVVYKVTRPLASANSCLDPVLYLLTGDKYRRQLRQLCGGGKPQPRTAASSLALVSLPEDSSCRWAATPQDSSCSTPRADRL

human P2Y2 receptor [3] = molecular target: T1, human P2Y2 receptor; assay type: cell-based; conditions: for agonist character (full or partial agonist): relative to UTP
Procedure, shortened: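 PLC activation via Gq in 1321N1 human astrocytoma cells stably expressing recombinant human P2Y2 receptor. The parent cells lack a native nucleotide response. Concentration–effect curves were generated for each test compound, and the maximal response was expressed as a percentage of the UTP effect (UTP = 100%) to classify full or partial agonism.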

human P2Y6 receptor [4] = molecular target: T3, human P2Y6 receptor (Homo sapiens, UniProt Q15077); assay type: cell-based
T3 sequence (Q15077 whole entry): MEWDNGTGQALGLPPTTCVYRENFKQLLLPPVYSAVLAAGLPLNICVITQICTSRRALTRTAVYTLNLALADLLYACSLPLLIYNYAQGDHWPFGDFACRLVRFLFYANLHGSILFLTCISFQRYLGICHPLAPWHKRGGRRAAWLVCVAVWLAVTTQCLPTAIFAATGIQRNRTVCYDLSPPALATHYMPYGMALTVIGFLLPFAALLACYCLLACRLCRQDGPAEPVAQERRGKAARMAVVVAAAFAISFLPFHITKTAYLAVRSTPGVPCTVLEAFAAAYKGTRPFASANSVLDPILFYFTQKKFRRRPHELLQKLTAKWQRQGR
Procedure, shortened: (§1)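 Recombinant human P2Y4 or P2Y6 receptor, Gq-coupled, was stably expressed in 1321N1 human astrocytoma cells, which lack a native nucleotide response. Phospholipase C activation was measured over concentration–effect curves for each test compound. EC50 is the concentration giving 50% of the maximal effect, reported as mean ± standard error.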

human P2Y4 receptor [5] = molecular target: T2, human P2Y4 receptor; assay type: cell-based; conditions: stimulation of PLC, NE = no effect at 10 μM
Procedure, shortened: as §1

human P2Y6 receptor [6] = molecular target: T3, human P2Y6 receptor; conditions: read-out: Reference comp. (X = OCH2) EC50, native riboside, NE = no effect at 10 μM; cited from earlier work

T1 sequence (P41231 whole entry): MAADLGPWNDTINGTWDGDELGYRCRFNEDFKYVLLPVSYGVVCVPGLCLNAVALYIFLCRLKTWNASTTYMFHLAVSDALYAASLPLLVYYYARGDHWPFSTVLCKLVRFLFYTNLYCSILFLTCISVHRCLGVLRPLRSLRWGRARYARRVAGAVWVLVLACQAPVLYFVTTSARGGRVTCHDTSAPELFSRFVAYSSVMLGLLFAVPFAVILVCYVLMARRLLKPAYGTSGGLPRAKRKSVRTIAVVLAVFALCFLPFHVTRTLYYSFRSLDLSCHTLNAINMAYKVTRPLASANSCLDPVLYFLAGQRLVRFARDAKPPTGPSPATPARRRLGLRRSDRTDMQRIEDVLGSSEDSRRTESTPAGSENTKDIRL

Compound	EC50 (human P2Y2 receptor [1])	agonist character (full or partial agonist) (human P2Y2 receptor [3])	EC50 (human P2Y6 receptor [6])	EC50 (human P2Y4 receptor [2])	also measured
Nc1ncnc2c1ncn2[C@@H]1O[C@H](COP(=O)(O)OP(=O)(O)OP(=O)(O)O)[C@@H](O)[C@H]1O [ATP]	85 ± 12 nM				Reference comp. (X = OCH2) activity (human P2Y4 receptor [2]; native riboside): Antagonist[12]
O=c1ccn([C@@H]2O[C@H](/C=C/P(=O)(O)OP(=O)(O)OP(=O)(O)O)[C@@H](O)[C@H]2O)c(=O)[nH]1 [Compound 3, uridine 5′-(diphospho)-vinylphosphonate]		Full agonist activity			reduction of potency relative to ATP or UTP (human P2Y2 receptor [3]; range over compounds 1, 2 and 3): 16–176 fold
O=c1ccn([C@@H]2O[C@H](CP(=O)(O)OP(=O)(O)O)[C@@H](O)[C@H]2O)c(=O)[nH]1 [Compound 4, uridine 5′-phospho-phosphonate]		partial ag			agonist character (full or partial agonist) (human P2Y6 receptor [4]): full agonist; potency less than UDP (human P2Y6 receptor [4]): approximately 40 fold; maximal effect relative to that of UTP (human P2Y2 receptor [3]; effect of UTP = 100%): ≤ 50%; EC50 (human P2Y4 receptor [5]): > 10 µM
O=c1ccn([C@@H]2O[C@H](COP(=O)(O)OP(=O)(O)C[C@H]3O[C@@H](n4ccc(=O)[nH]c4=O)[C@H](O)[C@@H]3O)[C@@H](O)[C@H]2O)c(=O)[nH]1 [Compound 5, di-(uridine- phosphonate)]					EC50 (human P2Y6 receptor [4]; stimulation of PLC, mean ± standard error, NE = no effect at 10 μM): > 10 µM; EC50 (human P2Y4 receptor [5]): > 10 µM
O=c1ccn([C@@H]2O[C@H](CCP(=O)(O)O)[C@@H](O)[C@H]2O)c(=O)[nH]1 [Compound 7, uridine 5 ′-methylene-phosphonate]		partial ag			EC50 (human P2Y4 receptor [5]; listed as 5′-methylphosphonate equivalent of UMP): inactive
O=c1ccn([C@@H]2O[C@H](COP(=O)(O)OP(=O)(O)O)[C@@H](O)[C@H]2O)c(=O)[nH]1 [UDP]	> 10000 nM		46 ± 20 nM	> 10 µM	
O=c1ccn([C@@H]2O[C@H](COP(=O)(O)O)[C@@H](O)[C@H]2O)c(=O)[nH]1 [UMP]	> 10000 nM		> 10000 nM	> 10 µM	Reference comp. (X = OCH2) EC50 (human P2Y2 receptor [1]; native riboside, NE = no effect at 10 μM): no effect
O=c1ccn([C@@H]2O[C@H](COP(=O)(O)OP(=O)(O)OP(=O)(O)O)[C@@H](O)[C@H]2O)c(=O)[nH]1 [UTP]	49 ± 12 nM		> 10000 nM	0.073 ± 0.02 µM	
O=c1ccn([C@@H]2O[C@H](COP(=O)(O)OP(=O)(O)OC[C@H]3O[C@@H](n4ccc(=O)[nH]c4=O)[C@H](O)[C@@H]3O)[C@@H](O)[C@H]2O)c(=O)[nH]1 [Up2U]	> 10000 nM		1260 ± 170 nM	> 10 µM	
